Compound activity deposited in PubChem by several laboratories.
WT yeast gro inh = growth inhibition of WT strain, primary screen, mitochondrial fusion inhibitor project, WT and mutant strains, chemical genetic. inhibition, % at 10 µM. AID 1362, 2008. hit rate 2.1% among 190,000. mitochondrial fusion phenotypic screen; in the data active = inhibition above about 58%; tested in S. cerevisiae
RAM inhibit = inhibitors of the yeast RAM network, primary screen, dse1pr::URA3 reporter, 5-FOA selection. S. cerevisiae dse1pr::URA3 reporter, 5-FOA growth OD615, 2 d; analog-sensitive cbk1-as2 kinase mutant strain. hit rate 1.8% among 190,000. inhibition, % at 50 µM;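 active = inhibition above a set limit, 3 SD over mean compound inhibition, cut at about 8.4% in these data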;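 also: 0% = DMSO-only wells with no growth and 100% = 10 µM 1-NA-PP1 full growth; inhibition rescues growth on 5-FOA so higher OD means more RAM inhibition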
Hck Nef HTS = inhibitors of Nef-activated human Hck kinase, primary screen, biochemical, Z-Lyte FRET, 384-well, Hck-YEEI | Recombinant Hck-YEEI plus Nef, Z-Lyte FRET kinase assay | inhibition, % at 20 µM | hit rate 0.68% among 220,000 | Tyrosine-protein kinase HCK (Homo sapiens), P08631 | AID 463187, 2010;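 active = Hck-Nef kinase inhibition above about 50%, limit read from the data; inactive = inhibition below that limit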;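 also: 0% = DMSO with Hck plus Nef and 100% = Hck alone without Nef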
Arbovirus inh = antivirals against arbovirus infection, primary screen, cell-based, full library, 10K replicate subset | hit rate 0.37% among 200,000 | arbovirus infection cell-based antiviral screen | inhibition, % at 10 µM; in the data active = inhibition above about 30%
NCF1 inh = p47phox/p22phox peptide binding inhibitors, primary screen, biochemical, uHTS, NADPH oxidase regulatory subunit | fluorescence polarization, 2 h | Neutrophil cytosol factor 1 (Homo sapiens), P14598 | inhibition, % at 24.7 µM | hit rate 0.53% among 220,000;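 active = inhibition above about 30%, limit read from the data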;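 also: 0% = p47phox with labelled peptide and 100% = labelled peptide alone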
Target sequence (P14598 whole entry, looked up): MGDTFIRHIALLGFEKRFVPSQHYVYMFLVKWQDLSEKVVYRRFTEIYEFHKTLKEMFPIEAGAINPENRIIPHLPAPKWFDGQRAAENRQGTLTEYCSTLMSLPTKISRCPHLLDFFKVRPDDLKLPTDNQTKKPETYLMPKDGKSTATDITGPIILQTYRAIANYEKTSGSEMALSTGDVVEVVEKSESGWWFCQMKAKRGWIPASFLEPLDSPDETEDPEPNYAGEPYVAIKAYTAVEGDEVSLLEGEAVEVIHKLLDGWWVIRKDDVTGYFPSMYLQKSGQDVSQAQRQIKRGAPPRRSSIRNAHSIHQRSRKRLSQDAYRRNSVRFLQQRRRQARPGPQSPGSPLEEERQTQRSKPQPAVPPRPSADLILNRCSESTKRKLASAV
Biofilm kill mix = clotrimazole potentiators killing C. albicans biofilm, primary screen, 4-compound mixtures | AID 1242, 2008 | C. albicans biofilm persisters + clotrimazole, fluorescence viability; primary screen in compound mixtures of four per well | hit rate 0.02% among 120,000 | inhibition, % at 7.6 µM;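 active = inhibition above 30.3% in the primary screen of four-compound pools, then above 30% when the compound was retested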;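 also: compounds exposed to preformed 24 h biofilms for 48 h; 0% = untreated biofilm control and 100% = clotrimazole plus chlorhexidine kill blank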
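Test system: C. albicans biofilms. Buffer or medium: RPMI/MOPS medium, pH 7.0. Timing: 48 h compound exposure at 37 °C. Technique: Alamar Blue fluorescence. Evaluation: percent inhibition of biofilm viability.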
An asterisk follows results filed as active; / = no result given; + = active, no number. Sampled rows, rich in hits. Any-hit rate of the full collection: about 4.6%.

SMILES | WT yeast gro inh | RAM inhibit | Hck Nef HTS | Arbovirus inh | NCF1 inh | Biofilm kill mix
Cc1ccc(-c2cc(C(F)F)n3ncc(C(=O)N4CCN5CCCC5C4)c3n2)cc1 (centres undefined) | 65.7* | 2.6 | 12.3 | 3.3 | -17.5 | /
O=S(=O)(/N=C(\c1ccccc1F)N1CCCCC1)c1ccccc1 | -14.9 | 0.5 | 5.3 | 1.9 | -11.1 | 6.2
Cc1cc(Br)ccc1NC(=O)CCSc1ccccc1 | 4.8 | 3.1 | -2.1 | 3.4 | -9.4 | /
CCN(CC)S(=O)(=O)c1cccc(C(=O)Nc2cccc(C)c2)c1 | 6.0 | 0.3 | -4.1 | -16.7 | 1.5 | /
CC1(C)OC(=O)N(c2ccccc2)C12C=Cc1c(ccc3ccccc13)O2 (centres undefined) | 78.4* | 4.0 | 9.6 | -12.4 | -24.2 | 14.3
COC(=O)c1ccc(CSc2nc3ccccc3c(=O)n2CC(C)C)o1 | 58.0* | 9.1* | 1.1 | -7.0 | -5.4 | /
COc1ccccc1C1CN(c2ccc(F)cc2F)N=C1c1cccs1 (centres undefined) | 78.8* | 3.5 | 46.9 | -9.2 | -19.9 | /
O=C(NNc1cccc(Cl)n1)c1ccc(Cl)nc1 | -2.1 | 0.3 | 2.5 | -8.4 | -16.9 | -2.2
COc1ccc(-c2csc(NC(=O)CSc3ccc(Br)cc3)n2)c(OC)c1 | 5.5 | 2.2 | 0.4 | -0.9 | -12.2 | 18.0
Clc1ccc(CN(Cc2ccc(Cl)cc2)c2nn[nH]n2)cc1 | -15.2 | 3.3 | 30.7 | 38.3* | 3.0 | 18.2
CC(C)N1C2OC(C3OC4C(O3)N(C(C)C)S(=O)(=O)N4C(C)C)OC2N(C(C)C)S1(=O)=O (centres undefined) | 62.8* | 0.9 | 0.4 | 10.6 | -12.6 | /
Cc1ccc(Nc2ccc(-n3ccnc3)nn2)cc1C | 68.6* | 0.5 | 4.3 | 4.9 | -3.5 | /
CCCc1cc(=O)oc2c(C)c(OCC(=O)c3ccc(N4CCCC4)cc3)ccc12 | -15.8 | 3.1 | 10.3 | -3.0 | 34.1* | /
O=C(COC(=O)c1cc(-c2ccncc2)nc2ccccc12)Nc1ccc2c(c1)OCO2 | 13.0 | 0.6 | 0.7 | 5.7 | -10.3 | 7.5
Cc1cc(=O)n2nc(-c3ccc(C(F)(F)F)cc3)sc2n1 | -5.2 | 1.4 | -0.9 | -1.8 | -4.4 | /
Cc1ccc(C(=O)NCc2ccc(N3CCN(C(=O)OC(C)(C)C)CC3)cc2)cc1 | 60.6* | 1.6 | 0.4 | 6.6 | -1.7 | /
CCNC(=O)COC(=O)c1cccc(Br)c1 | / | / | 23.9 | / | 4.8 | 15.8
CCOC(=O)N(C)OC(=O)Nc1ccc(Cl)c(Cl)c1 | 62.0* | 1.4 | 6.1 | 24.7 | -7.4 | /
CCOc1ccc(-c2nc(C#N)c(NCc3ccc4c(c3)OCO4)o2)cc1 | 8.8 | 10.7* | 17.1 | 1.1 | -6.3 | /
CCOc1ccc(NC(=S)N(CCc2c(C)[nH]c3ccc(C)cc23)Cc2ccco2)cc1 | 67.0* | 3.3 | 4.2 | 4.1 | -26.6 | 3.1
Cc1ccc(C)c(N2CCN(CCCNC(=O)Cn3cccc3C(=O)c3ccccc3C)CC2)c1 | 79.7* | 1.2 | 16.4 | -29.8 | -10.1 | 18.8
CCn1nnc(NC(=O)C(c2ccccc2)c2ccccc2)n1 | -3.0 | -0.1 | 18.8 | -1.4 | -13.3 | 25.5
Cn1c(=O)n(CCc2ccccc2)c(=O)c2c1nc1n2CCCN1Cc1ccccc1 | 13.1 | 2.4 | -0.5 | -2.4 | -6.6 | /
COCCN(C(=O)Cc1cccs1)C(C(=O)NCc1ccc(OC)cc1)c1ccccc1 (centres undefined) | 98.9* | 0.2 | -0.6 | 3.4 | -0.3 | /
COc1ccc(Nc2sc(C(=O)Nc3cccc(Cl)c3)c(N)c2C(=O)Nc2ccccc2OC)cc1 | 12.1 | 9.7* | -0.7 | 3.1 | -21.8 | 21.8
SMILES | WT yeast gro inh | RAM inhibit | Hck Nef HTS | Arbovirus inh | NCF1 inh | Biofilm kill mix
N=c1c2c3c(sc2ncn1Nc1ccccc1)CCC3 | / | / | 19.2 | / | 7.2 | 8.5
O=C(CNS(=O)(=O)c1ccccc1)OCC(=O)c1ccc(OC(=O)c2ccccc2)cc1 | -10.5 | 3.6 | -1.1 | 6.2 | -3.0 | /
CCOc1ccc(-n2c(SCC(=O)Nc3cc(C)on3)nnc2-c2c[nH]c3ccccc23)cc1 | 62.9* | 8.6* | 13.1 | 10.7 | -152.1 | /
NC1=NC(c2ccc(F)cc2)n2c(nc3ccccc32)N1 (centres undefined) | 2.0 | 2.4 | 4.0 | -8.0 | -8.6 | /
O=C(CSCc1ccc(Cl)cc1Cl)Nc1nccs1 | 10.7 | 4.8 | -9.5 | 0.1 | -4.3 | 16.3
O=C(CS(=O)(=O)Cc1ccccc1)Nc1nc2ccccc2s1 | 3.1 | 3.4 | 0.6 | 47.8* | 56.0* | /
COc1ccccc1-n1c(SCC(=O)c2ccc(O)cc2O)nc2cc([N+](=O)[O-])ccc21 | 77.4* | 6.0 | 7.1 | -30.1 | -27.8 | 10.0
COc1ccc(C(=O)C/C(=C\C(=O)c2ccc(C)cc2)c2ccccc2)cc1 | 46.0 | 10.9* | 3.3 | -18.1 | -5.1 | /
CCOC(=O)C1=C(SCC(=O)Nc2ccccc2)NC(=O)C(C#N)C12CCCCC2 (centres undefined) | 4.0 | 1.2 | 0.6 | -5.2 | -8.6 | /
Cc1ccc(N=Nc2c(C)[nH]n(C(N)=S)c2=O)cc1C | 59.9* | 1.3 | 2.9 | -16.2 | -8.2 | 25.6
C/C(=N\NC(=S)NC1CCCCC1)c1c(F)cccc1F | 74.4* | 1.9 | 11.5 | 8.9 | -10.7 | 2.4
O=c1c2ccccc2c(/C=N/c2n[nH]c(CCCO)n2)c(O)n1-c1ccccc1Cl | -18.6 | 8.5* | 24.0 | 3.8 | -11.0 | -1.3
CC1Cc2ccccc2N1S(=O)(=O)c1cccc(C(=O)N2CCN(c3ncccn3)CC2)c1 (centres undefined) | 19.4 | 0.2 | -2.6 | 38.3* | -5.2 | 11.2
CCn1c(/C=C/c2c(C)[nH]c3ccccc23)nc2ccccc2c1=O | 3.8 | 7.4 | 3.4 | -1.4 | -61.5 | 1.0
CCNc1nc(NCC)nc(SCCOC(=O)COc2ccc(Cl)cc2Cl)n1 | 77.0* | 0.1 | -21.6 | -1.6 | -22.2 | /
CCc1nn2cc(C(=O)c3cc(C)ccc3O)cnc2c1-c1ccc(F)cc1 | 9.3 | 4.5 | 5.4 | 6.6 | -0.6 | 5.5
Cc1cccc(NC(=O)Cn2cnc3c(oc4nc5c(cc43)COC(C)(C)C5)c2=O)c1 | -9.8 | 8.5* | 1.8 | -5.2 | -20.1 | 8.0
COc1cc(N=c2ssnc2Cl)cc(OC)c1 | 9.6 | -1.3 | -1.6 | -4.0 | 10.7 | /
O=C(NCc1ccccc1)c1cccc(COc2ccc(Cl)cc2)c1 | 49.5 | 4.5 | 1.0 | 0.0 | 0.0 | /
Cc1onc(-c2ccccc2)c1C(=O)Nc1nnc(COc2ccc(Cl)cc2)s1 | 63.4* | 2.7 | -1.6 | 15.3 | 0.9 | /
NS(=O)(=O)c1ccc(NC(=O)COC(=O)c2cn(-c3ccccc3)nc2-c2ccc(F)cc2)cc1 | -4.2 | 5.6 | -0.3 | -4.3 | -14.8 | 6.6
CC(C)c1ccc(NC(=O)c2sccc2-n2cccc2)cc1 | 67.2* | 8.6* | 17.6 | -11.4 | -2.6 | 3.7
CC1CCC(C(C)C)C(OC(=O)COC(=O)c2cccn2C)C1 (centres undefined) | 74.2* | 0.1 | 5.0 | -1.2 | -9.5 | /
